Measurements published in PubChem BioAssay.
Results filed as inconclusive are left out.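 Rule for the calls, unless noted: active = RAM network inhibition above 8.4% in each of two replicates, 3 SD over the compound average; inconclusive = above 8.4% inhibition in only one replicate; inactive = 8.4% inhibition or less in each replicate.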

Legend:
[1] = OD615 S. cerevisiae growth inhibition, permissive medium, pilot counter-assay, permissive growth control for S. cerevisiae lifespan shortening project (AID 705;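 active = growth inhibition above 25% in both replicates, a cutoff set 3 SD above the mean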); details: OD615, 24 h, at 10 µM, hits give high values
In short: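 Material: engineered DeaD yeast; Compound: one dose 10 µM, DMSO 0.25% final; Detection: absorbance (optical density) at 615 nm; Buffer or medium: permissive raffinose/galactose medium; Timing: 24 h exposure, 30 °C.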

[2] = Restrictive medium S. cerevisiae growth inhibition, OD615, pilot screen of yeast lifespan reduction project, restrictive growth control (AID 706;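 active = growth inhibition above a set limit, 3 SD over mean compound inhibition, in both replicates, cut at about 43% in these data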;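 note: modified DeaD lifespan yeast strain shifted to restrictive glucose medium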); details: OD615, 48 h, at 10 µM, hits give high values
In short: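 Buffer or medium: restrictive glucose medium (CSMM-D); test system: modified S. cerevisiae; doses: single dose of 10 µM compound final, 0.25% DMSO; schedule: 48 h compound exposure at 30 °C; detection: absorbance (optical density) measured at 615 nm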

[3] = viability gain of MRP-1-high H69AR cells under doxorubicin, pilot screen, MRP-1 activator project, CellTiter-Glo, duplicate (AID 807;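 active = viability increase at or above a cutoff of the median across tested compounds plus 3 SD, cut at about 8.5% in these data, passing the limit was not always enough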;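 note: compound pretreatment 18-22 h then 72 h combined with doxorubicin; 0% = doxorubicin alone and 100% = vehicle without doxorubicin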); details: H69AR viability with doxorubicin, CellTiter-Glo luminescence; at 10 µM; hits give high values
[4] = growth suppression of beta-catenin knockout HCT116, pilot screen, human colon tumor cells (AID 823;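 active = cell viability at or below a set limit in both duplicate runs, the limit being the all-compound median minus 4 SD, cut at about 23% in these data, passing the limit was not always enough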;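 note: 0% = wells killed by 20 µM Hyamine and 100% = untreated DMSO cell wells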); details: CellTiter-Glo, 60 h, at 10 µM, hits give low values
[5] = growth suppression of PTEN-deleted HCT116, pilot screen, cell-based, HCT116 clonal line, CellTiter-Glo (AID 824;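 active = viability at or below 27.92% in each of two runs, the all-compound median minus 4 SD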;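 note: 0% = 20 µM Hyamine control and 100% = vehicle cell control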); details: 60 h, at 10 µM, hits give low values
[6] = inhibitors of the yeast RAM network, pilot screen, dse1pr::URA3 reporter, 5-FOA selection (AID 869;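 active = inhibition over a set limit, the all-compound mean plus 3 SD, in both replicate runs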;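 note: 0% = DMSO wells with no growth and 100% = 10 µM 1-NA-PP1 with full growth; RAM network block rescues cells from 5-FOA so hits raise OD615 growth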); details: S. cerevisiae dse1pr::URA3 5-FOA growth, OD615, 2 d; at 10 µM; hits give high values; strain carries analog-sensitive mutant Cbk1 kinase
[7] = RAM signaling pathway blockade in yeast – S. cerevisiae, Pdr1DBD-CYC8 efflux-inhibited sensitized strain, primary screen (AID 1298);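 note: 0% = DMSO untreated cells without growth and 100% = 10 µM 1-NA-PP1 full growth; higher means more yeast growth rescued from 5-FOA killing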; details: S. cerevisiae cbk1-as DSE1-URA3 strain, 5-FOA growth OD615, 2 d; at 50 µM; hits give high values

CCN(CC)c1cccc(OC2=NS(=O)(=O)c3ccccc32)c1
inactive: growth inhibition [1] -1.53% | growth inhibition [2] 0.2% | viability increase [3] -1.25% | viability [4] 99.1% | viability [5] 97.8% | inhibition [6] 1.63% | RAM network inhibition [7] 5.72%

O=C(CSc1nccn1-c1ccc(Cl)cc1)NCc1ccc2c(c1)OCO2
inactive: growth inhibition [1] -14.6% | growth inhibition [2] -8.19% | viability increase [3] -0.8% | viability [4] 96.3% | viability [5] 89.5% | inhibition [6] 1.3% | RAM network inhibition [7] 2.26%

CCOCC(=O)NCc1ccc2c(c1)cc(C)n2C
inactive: growth inhibition [1] -13.8% | growth inhibition [2] -14% | viability increase [3] -1.45% | viability [4] 103% | viability [5] 97.3% | inhibition [6] 0.65% | RAM network inhibition [7] 0.21%

Cn1c(C(=O)NCCN2CCN(Cc3ccccc3)CC2)cc2c(=O)n(C)c3ccccc3c21
inactive: growth inhibition [1] -0.4% | growth inhibition [2] 5.33% | viability increase [3] -6.61% | viability [4] 78.5% | viability [5] 79% | inhibition [6] -0.115% | RAM network inhibition [7] 2.19%

COc1ccc(NC(=O)C2CCN(C(=O)c3ccccc3)CC2)c(OC)c1
inactive: growth inhibition [1] 9.86% | growth inhibition [2] -0.9% | viability increase [3] -2.96% | viability [4] 95.8% | viability [5] 94.8% | inhibition [6] 2.57% | RAM network inhibition [7] 3.44%

COC(=O)C1C(=O)c2c([nH]c(C(=O)OC3CCCCC3)c2C)CC1C (stereo not drawn)
inactive: growth inhibition [1] -2.87% | growth inhibition [2] 2.14% | viability increase [3] 2.69% | viability [4] 107% | viability [5] 104% | inhibition [6] 0.105% | RAM network inhibition [7] 2.04%

N#CC1=C(N)Oc2c(sc3ccccc23)C1c1ccco1 (stereo not drawn)
inactive: growth inhibition [1] -25.7% | growth inhibition [2] -4.08% | viability increase [3] -4.53% | viability [4] 63.3% | viability [5] 65.2% | inhibition [6] 1.22% | RAM network inhibition [7] -0.62%

COC1=CC(=O)OC12CCCCC2
inactive: growth inhibition [1] 3.99% | growth inhibition [2] -2.73% | viability increase [3] -0.88% | viability [4] 94.7% | viability [5] 95.8% | inhibition [6] 1.27% | RAM network inhibition [7] 2.11%

C=CCn1c(SCCCC)nc(O)cc1=O
inactive: growth inhibition [1] 1.55% | growth inhibition [2] 8.79% | viability increase [3] -0.11% | viability [4] 105% | viability [5] 102% | inhibition [6] 0.02% | RAM network inhibition [7] -0.21%

c1coc(C2Nc3ccccc3-c3nc4ccccc4n32)c1 (stereo not drawn)
inactive: growth inhibition [1] -27.2% | growth inhibition [2] -4.04% | viability increase [3] -4.32% | viability [4] 66.6% | viability [5] 68.1% | inhibition [6] 2.14% | RAM network inhibition [7] 8.31%

CC1CN(c2cc(=O)n(Cc3ccc(F)cc3)c(=O)[nH]2)CC(C)O1 (stereo not drawn)
inactive: growth inhibition [1] 5.64% | growth inhibition [2] -6.42% | viability increase [3] 0.06% | viability [4] 99.4% | viability [5] 105% | inhibition [6] 1.31% | RAM network inhibition [7] -0.24%

N#Cc1cccc(NC(=O)CC2CCCCC2)c1
inactive: growth inhibition [1] -1.48% | growth inhibition [2] 11.6% | viability increase [3] -0.95% | viability [4] 95% | viability [5] 86.8% | inhibition [6] 0.645% | RAM network inhibition [7] 2.76%

COc1ccc(-c2nc(=S)[nH][nH]2)cc1
inactive: growth inhibition [1] -5.89% | growth inhibition [2] -17% | viability increase [3] -1.62% | viability [4] 99% | viability [5] 89% | inhibition [6] 1.53% | RAM network inhibition [7] 5.26%

COCCNC(=O)CN1C(=O)COc2ccc(Cl)cc21
inactive: growth inhibition [1] -4.28% | growth inhibition [2] 6.35% | viability increase [3] -1.25% | viability [4] 111% | viability [5] 97.9% | inhibition [6] 1.12% | RAM network inhibition [7] 5.23%

CCCS(=O)(=O)c1nc(S(=O)(=O)c2ccc(C)cc2)c(NCCN2CCOCC2)s1
inactive: growth inhibition [1] -8.93% | growth inhibition [2] -6.58% | viability increase [3] -0.11% | viability [4] 93.7% | viability [5] 86.7% | inhibition [6] 1.04% | RAM network inhibition [7] 6.38%

C=CCOC(=O)C1=C(C)N=C2SCCC(=O)N2C1c1ccc(OC(=O)c2ccco2)cc1 (stereo not drawn)
inactive: growth inhibition [1] 5.35% | growth inhibition [2] 24.3% | viability increase [3] -0.72% | viability [4] 94.2% | viability [5] 85.8% | inhibition [6] 1.94% | RAM network inhibition [7] 5.69%

Cc1nc(-c2ccc3c(c2)OCO3)cs1
inactive: growth inhibition [1] -3.71% | growth inhibition [2] -1.42% | viability increase [3] 0.2% | viability [4] 102% | viability [5] 101% | inhibition [6] 1.68% | RAM network inhibition [7] 2.38%

COc1cc(-c2nc3cnccn3c2Nc2ccccc2)ccc1O
inactive: growth inhibition [1] -7.8% | growth inhibition [2] 0.535% | viability increase [3] -5.59% | viability [4] 47.8% | viability [5] 44.7% | inhibition [6] 2.43% | RAM network inhibition [7] 0.41%

COc1ccc(CN2C(=O)CCC2(C)C(=O)NC2CCCC2)c(OC)c1 (stereo not drawn)
inactive: growth inhibition [1] -5.04% | growth inhibition [2] -4.46% | viability increase [3] 0.91% | viability [4] 105% | viability [5] 101% | inhibition [6] 0.71% | RAM network inhibition [7] 2.04%

O=C(NC1CCCC1)c1ccc(CS(=O)(=O)c2ccc(Br)cc2)o1
inactive: growth inhibition [1] -3.78% | growth inhibition [2] -9.12% | viability increase [3] -0.83% | viability [4] 102% | viability [5] 93.9% | inhibition [6] 3.01% | RAM network inhibition [7] 1.03%

COc1ccc(CC(=O)Nc2c3c(nn2C(C)(C)C)CS(=O)C3)cc1 (stereo not drawn)
inactive: growth inhibition [1] -13.6% | growth inhibition [2] -4.57% | viability increase [3] -0.14% | viability [4] 109% | viability [5] 101% | inhibition [6] 1.24% | RAM network inhibition [7] 0.63%

COc1ccc(-c2nc(CS(=O)CC(=O)NCc3cccnc3)c(C)o2)cc1 (stereo not drawn)
inactive: growth inhibition [1] 2.57% | growth inhibition [2] -2.7% | viability increase [3] -4.05% | viability [4] 89.3% | viability [5] 92.5% | inhibition [6] 1.14% | RAM network inhibition [7] 1.62%

CCOC(=O)CSCc1nc(-c2ccc(Cl)cc2)oc1C
inactive: growth inhibition [1] -11.6% | growth inhibition [2] -8.34% | viability increase [3] 1.98% | viability [4] 94.8% | viability [5] 89.8% | inhibition [6] 1.97% | RAM network inhibition [7] -1.32%

CCN(CC)S(=O)(=O)c1ccc(NC2c3ccccc3C(=O)N2Cc2ccc3c(c2)OCO3)cc1 (stereo not drawn)
inactive: growth inhibition [1] 1.96% | growth inhibition [2] -8.94% | viability increase [3] -2.84% | viability [4] 92.9% | viability [5] 93% | inhibition [6] -0.09% | RAM network inhibition [7] 5.92%
